Structures are written as SMILES.

Data set [1] has as its target 5-hydroxytryptamine receptor 1E (Homo sapiens, UniProt P28566). The data set can be described thus: Binding affinity to 5-HT1ER (unknown origin). In outline:
(§1)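 Run by the NIMH Psychoactive Drug Screening Program as competition radioligand binding on crude membranes of cells expressing the recombinant receptor. Eleven dilutions (0.05 nM–50 μM, prepared at 5× assay concentration) were made in 50 mM Tris-HCl, 10 mM MgCl₂, 1 mM EDTA, pH 7.4. Incubation was 1.5 h at rt in the dark, followed by GF/B filtration (0.3% PEI) and scintillation counting. IC₅₀ was converted to Ki; at least triplicate.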

In data set [2] the target is T1, 5-hydroxytryptamine receptor 2C (Homo sapiens, UniProt P28335).
T1 sequence (P28335 whole entry): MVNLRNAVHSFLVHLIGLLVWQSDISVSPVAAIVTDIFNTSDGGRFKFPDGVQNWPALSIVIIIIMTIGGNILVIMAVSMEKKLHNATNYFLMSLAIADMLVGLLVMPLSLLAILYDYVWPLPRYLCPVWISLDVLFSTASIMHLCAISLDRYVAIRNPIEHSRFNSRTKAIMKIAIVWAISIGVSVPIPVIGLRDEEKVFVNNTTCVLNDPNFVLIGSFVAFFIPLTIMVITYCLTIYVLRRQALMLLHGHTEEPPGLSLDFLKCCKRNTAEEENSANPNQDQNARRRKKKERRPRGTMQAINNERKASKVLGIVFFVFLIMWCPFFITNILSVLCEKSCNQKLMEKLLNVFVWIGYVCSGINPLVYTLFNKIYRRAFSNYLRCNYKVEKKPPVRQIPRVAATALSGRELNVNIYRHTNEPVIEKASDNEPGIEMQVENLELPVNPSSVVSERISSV
The data set can be described thus: Binding affinity to 5-HT2CR (unknown origin). An outline of the steps: as §1

A short description of data set [3]: Cmax in ICR mouse plasma at 10 mg/kg, ip measured upto 8 hrs by LC-MS/MS analysis. The class given is ADME, organism-based. The arrangement: route intraperitoneal, dose 10 mg/kg, time <=8. An outline of the steps: (§2)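 Male ICR mice, 7–8 weeks, 30 ± 5 g; single dose 1 mg/kg iv or 10 mg/kg ip (n = 4 each). Carotid artery blood at 0, 0.08 (iv only), 0.25, 0.5, 1, 2, 4, 6, 8 h. Plasma precipitated with acetonitrile containing internal standard, quantified by LC–MS/MS. Parameters by non-compartmental analysis; AUClast by trapezoidal rule; values mean ± SD.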

Data set [4] relates to Mus musculus. The data set can be described thus: Effect on shank3-/- mouse model of autism spectrum disorder assessed as time taken for duration of self grooming at 5 mg/kg, ip after 30 mins under 40 lux lighting (reference value: 224 +/- 47.4 sec). The class given is functional. The settings on record: 0.5 h.
Data set [5] is described as follows: Half life in ICR mouse plasma at 10 mg/kg, ip measured upto 8 hrs by LC-MS/MS. The class given is ADME, organism-based. In outline:
as §2

The nature of data set [6]: Volume of distribution in steady state in ICR mouse plasma at 1 mg/kg, iv measured upto 8 hrs by LC-MS/MS analysis. The class given is ADME, organism-based. Conditions: read-out: Vdss; call rule not given here. In outline:
as §2

Data set [7] in a line: Bioavailability in ICR mouse plasma at 10 mg/kg, ip measured upto 8 hrs by LC-MS/MS analysis. The class given is ADME, organism-based. An outline of the steps: as §2
The target in data set [8] is T2, 5-hydroxytryptamine receptor 7 (Homo sapiens, UniProt P34969). The data set can be described thus: Agonist activity at 5-HT7R (unknown origin) transfected in HEK293 cells expressing tTA-dependent luciferase reporter and beta arrestin 2-TEV fusion gene assessed as beta arrestin recruitment incubated for 22 hrs by Tango assay. Conditions: hek293. The class given is functional, cell-based.
T2 sequence (P34969 whole entry, the tested form may be a part): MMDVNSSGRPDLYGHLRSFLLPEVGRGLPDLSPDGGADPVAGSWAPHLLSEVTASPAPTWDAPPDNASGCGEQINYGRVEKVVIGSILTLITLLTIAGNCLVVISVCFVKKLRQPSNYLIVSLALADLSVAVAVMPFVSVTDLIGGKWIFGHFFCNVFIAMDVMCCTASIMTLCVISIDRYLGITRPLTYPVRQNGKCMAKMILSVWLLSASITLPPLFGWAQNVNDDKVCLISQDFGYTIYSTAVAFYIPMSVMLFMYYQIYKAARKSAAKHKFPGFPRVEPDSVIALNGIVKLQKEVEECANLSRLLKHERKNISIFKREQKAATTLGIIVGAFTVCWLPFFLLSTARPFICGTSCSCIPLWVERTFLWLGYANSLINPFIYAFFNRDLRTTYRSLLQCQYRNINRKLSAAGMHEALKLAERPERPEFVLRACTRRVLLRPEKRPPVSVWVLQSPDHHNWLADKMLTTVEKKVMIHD

Data set [9] concerns the target T2, 5-hydroxytryptamine receptor 7. The data set can be described thus: Displacement of [3H] D-lysergic acid diethylamide from 5-HT7R (unknown origin) transfected in HEK293 cells incubated for 1.5 hrs by microbeta scintillation counter analysis. Format: cell-based. The settings on record: read-out: Ki. (In general: Loss of bound radioactivity is the signal in a displacement assay; it reports binding, not function.)

Data set [10] deals with Mus musculus. The data set can be described thus: Effect on wild type mouse assessed as time taken for duration of self grooming at 5 mg/kg, ip pretreated for 10 mins in presence of SB269970 followed by compound addition and measured after 30 mins under 40 lux lighting (reference value: 43.7 +/- 10.8 sec). The class given is functional. Conditions: 0.5 h.
The next data set addresses T3, CYP1A2 (Homo sapiens, UniProt P05177).
T3 sequence (P05177 whole entry): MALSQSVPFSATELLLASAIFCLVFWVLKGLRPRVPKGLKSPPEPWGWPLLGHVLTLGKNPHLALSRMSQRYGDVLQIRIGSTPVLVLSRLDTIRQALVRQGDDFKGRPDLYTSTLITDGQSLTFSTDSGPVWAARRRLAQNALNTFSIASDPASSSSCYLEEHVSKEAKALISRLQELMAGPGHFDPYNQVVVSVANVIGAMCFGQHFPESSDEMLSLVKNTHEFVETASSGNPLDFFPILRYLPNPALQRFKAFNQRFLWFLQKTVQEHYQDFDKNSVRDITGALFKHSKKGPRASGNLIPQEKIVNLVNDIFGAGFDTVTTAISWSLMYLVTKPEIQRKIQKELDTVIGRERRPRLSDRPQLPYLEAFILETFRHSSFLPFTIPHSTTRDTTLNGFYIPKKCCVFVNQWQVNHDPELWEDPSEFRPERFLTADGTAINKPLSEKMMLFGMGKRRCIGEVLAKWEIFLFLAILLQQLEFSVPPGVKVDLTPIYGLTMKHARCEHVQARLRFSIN
The data set can be described thus: Inhibition of CYP1A2 in human liver microsomes assessed as remaining activity at 10 uM using phenacetin as substrate preincubated for 5 mins followed by addition of NADPH generating system and incubated for 15 mins by LC/MS relative to control. The class given is ADME. Conditions: probe phenacetin, time 20 min, read-out: Activity. In outline:
(§3)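 Human liver microsomes (0.25 mg/mL) in 0.1 M phosphate pH 7.4 with a five-substrate cocktail: phenacetin 50 μM, diclofenac 10 μM, S-mephenytoin 100 μM, dextromethorphan 5 μM, midazolam 2.5 μM. Compound at 0 (control) or 10 μM. Preincubated 5 min at 37 °C, NADPH-generating system added, 15 min at 37 °C. Stopped with acetonitrile plus internal standard; substrate metabolites measured by LC/MS.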
On the technique in general: Liver microsomes are a subcellular fraction often used to study metabolism.

A short description of data set [11]: Half life in ICR mouse plasma at 1 mg/kg, iv measured upto 8 hrs by LC-MS/MS. The class given is ADME, organism-based. In outline:
as §2

Data set [12] is described as follows: Clearance in ICR mouse plasma at 1 mg/kg, iv measured upto 8 hrs by LC-MS/MS analysis. Format: ADME, organism-based. In outline:
as §2

For data set [13], the target named is 5-hydroxytryptamine receptor 6 (Homo sapiens, UniProt P50406). The data set can be described thus: Binding affinity to 5-HT6R (unknown origin). In outline: as §1
5-hydroxytryptamine receptor 6, sequence (P50406 whole entry): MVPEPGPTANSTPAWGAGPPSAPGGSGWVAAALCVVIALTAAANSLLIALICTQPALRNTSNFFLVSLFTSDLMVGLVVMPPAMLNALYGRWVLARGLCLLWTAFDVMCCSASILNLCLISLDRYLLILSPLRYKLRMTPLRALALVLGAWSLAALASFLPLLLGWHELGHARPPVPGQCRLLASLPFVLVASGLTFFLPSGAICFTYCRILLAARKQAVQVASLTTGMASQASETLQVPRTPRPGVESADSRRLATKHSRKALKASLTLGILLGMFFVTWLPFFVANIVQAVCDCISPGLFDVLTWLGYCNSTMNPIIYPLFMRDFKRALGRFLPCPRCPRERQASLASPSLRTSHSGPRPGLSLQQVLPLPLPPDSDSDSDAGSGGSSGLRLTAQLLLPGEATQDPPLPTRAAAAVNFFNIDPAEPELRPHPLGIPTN
The next data set addresses CYP2C9 (Homo sapiens, UniProt P11712). The data set can be described thus: Inhibition of CYP2C9 in human liver microsomes assessed as remaining activity at 10 uM using diclofenac as substrate preincubated for 5 mins followed by addition of NADPH generating system and incubated for 15 mins by LC/MS relative to control. The class given is ADME. Conditions: probe diclofenac, time 20 min, read-out: Activity. In outline: as §3

Another data set concerns the target CYP2C19 (Homo sapiens, UniProt P33261). The data set can be described thus: Inhibition of CYP2C19 in human liver microsomes assessed as remaining activity at 10 uM using S-mephenytoin as substrate preincubated for 5 mins followed by addition of NADPH generating system and incubated for 15 mins by LC/MS relative to control. Format: ADME. The settings on record: probe S-mephenytoin, time 20 min, read-out: Activity. An outline of the steps: as §3

Data set [14] in a line: AUClast in ICR mouse plasma at 10 mg/kg, ip measured upto 8 hrs by LC-MS/MS analysis. The class given is ADME, organism-based. On the set-up: route intraperitoneal, dose 10 mg/kg, time <=8. An outline of the steps: as §2

5-hydroxytryptamine receptor 1E, sequence (P28566 whole entry): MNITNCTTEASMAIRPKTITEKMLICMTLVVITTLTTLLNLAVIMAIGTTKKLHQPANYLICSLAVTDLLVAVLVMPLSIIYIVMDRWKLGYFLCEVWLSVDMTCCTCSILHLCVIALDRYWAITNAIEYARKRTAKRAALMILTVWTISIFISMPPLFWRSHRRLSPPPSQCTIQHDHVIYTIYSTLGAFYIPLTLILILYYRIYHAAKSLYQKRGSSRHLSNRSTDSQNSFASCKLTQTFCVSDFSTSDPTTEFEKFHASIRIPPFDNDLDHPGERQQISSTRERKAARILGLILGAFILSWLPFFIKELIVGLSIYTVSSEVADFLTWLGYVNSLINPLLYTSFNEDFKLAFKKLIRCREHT
CYP2C9, sequence (P11712 whole entry): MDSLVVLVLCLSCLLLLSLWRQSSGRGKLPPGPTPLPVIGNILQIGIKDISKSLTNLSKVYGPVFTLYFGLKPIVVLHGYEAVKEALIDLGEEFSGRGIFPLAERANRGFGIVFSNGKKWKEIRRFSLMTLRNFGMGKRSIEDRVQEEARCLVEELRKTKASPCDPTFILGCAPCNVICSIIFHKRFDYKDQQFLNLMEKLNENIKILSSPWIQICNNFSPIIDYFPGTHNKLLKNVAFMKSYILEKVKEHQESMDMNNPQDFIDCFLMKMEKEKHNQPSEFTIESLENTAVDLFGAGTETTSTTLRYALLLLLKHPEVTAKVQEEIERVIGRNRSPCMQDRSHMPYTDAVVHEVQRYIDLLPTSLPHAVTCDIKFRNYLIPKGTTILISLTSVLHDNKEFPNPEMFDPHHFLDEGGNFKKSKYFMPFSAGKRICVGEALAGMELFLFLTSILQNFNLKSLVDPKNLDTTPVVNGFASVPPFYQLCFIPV
CYP2C19, sequence (P33261 whole entry): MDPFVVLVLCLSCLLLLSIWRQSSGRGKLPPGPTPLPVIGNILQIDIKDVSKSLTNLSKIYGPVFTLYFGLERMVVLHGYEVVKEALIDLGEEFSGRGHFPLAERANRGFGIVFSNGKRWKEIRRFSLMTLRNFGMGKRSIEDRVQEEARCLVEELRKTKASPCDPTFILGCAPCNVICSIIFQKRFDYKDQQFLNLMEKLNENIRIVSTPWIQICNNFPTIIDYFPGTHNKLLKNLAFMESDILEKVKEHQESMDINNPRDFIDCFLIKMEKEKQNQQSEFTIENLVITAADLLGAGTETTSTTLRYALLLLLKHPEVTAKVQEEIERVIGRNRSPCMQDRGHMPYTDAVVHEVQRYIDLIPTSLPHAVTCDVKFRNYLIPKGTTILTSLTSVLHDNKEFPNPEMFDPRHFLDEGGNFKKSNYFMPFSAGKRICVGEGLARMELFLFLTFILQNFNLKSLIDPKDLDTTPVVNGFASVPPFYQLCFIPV

In general, Ki refers to a measure of affinity in units of concentration, obtained from inhibition or displacement. What is called Cmax is the highest concentration seen after dosing. One may read the half-life as how long it takes for the measured level to halve. As a reminder, the clearance is a measure of how efficiently the substance is removed, as volume per time. High values mean efficient removal, low ones inefficient removal. For orientation: AUC(0-t) means the area under the concentration-time curve up to a stated or last time point. Lower therefore signals low exposure. As for `CCNCCc1ccc(Cl)c(-c2ccccc2OC)c1.Cl`, the inhibitory constant (Ki) in data set [1] was 2.6 µM; in data set [2], over 10 µM; in data set [9] it was 0.0028 µM; in [13], over 10 µM. Besides, the concentration in [3] peaked (Cmax) at 0.348 µg/mL. Besides, the figures for the Time with Mus musculus [4] and in the data set with Mus musculus [10] were 553 s and 70.8 s, respectively. Also, the half-life is 60 min in data set [5] and 30 min in data set [11]. The Vd in data set [6] was 19.5 L/kg. Moreover, in data set [7], the bioavailability was 134%. In data set [8], the EC50 result is “Not Active”. Also, the activity at 0.25 h, 10 µM on CYP1A2 is 94.3%; at CYP2C9 it was over 100%; on CYP2C19, 90.3%. In data set [12], this compound had a clearance of 28.7 L/h/kg. Moreover, in [14], the exposure AUC(0-t) at 8 h was 0.442 µg·h/mL.

These data come from ChEMBL document CHEMBL5038590, “Discovery of G Protein-Biased Ligands against 5-HT7R” (J Med Chem, 2021).
